Experimental data as given in ChEMBL document CHEMBL3407490, “Synthesis of functionalized 3-, 5-, 6- and 8-aminoquinolines via intermediate (3-pyrrolin-1-yl)- and (2-oxopyrrolidin-1-yl)quinolines and evaluation of their antiplasmodial and antifungal activity” (Eur J Med Chem, 2015).
Converted amounts (≈) assume the structure as drawn. The source made the active and inactive calls. No cut-off for these calls is given here.

Key:
Plasmodium falciparum [1] = assay: Antiplasmodial activity against chloroquine-sensitive asexual erythrocytic stage of Plasmodium falciparum NF54 assessed as […] lactate dehydrogenase assay; assay type: functional, organism-based
Procedure, shortened: (§1)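 Asexual erythrocytic P. falciparum kept in continuous culture (modified Trager–Jensen). Growth measured by parasite lactate dehydrogenase assay (modified Makler). Full dose-response: 10 twofold dilutions in complete medium from 10 μg/mL down to 0.02 μg/mL. Tested in triplicate on one occasion. Chloroquine and artesunate as references.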

Plasmodium falciparum [2] = assay: Resistance index, ratio of IC50 for chloroquine-resistant asexual erythrocytic stage of Plasmodium falciparum Dd2 to IC50 for chloroquine-sensitive asexual erythrocytic stage of Plasmodium falciparum NF54; assay type: functional
Procedure, shortened: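 Resistance index calculated as IC50 against Dd2 divided by IC50 against NF54, both from the pLDH assay.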

CHO = assay: Cytotoxicity against CHO cells assessed as cell growth and survival after 48 hrs by MTT assay; assay type: cell-based; conditions: Cricetulus griseus
Procedure, shortened: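 CHO mammalian cells; growth and survival read by MTT assay. Samples diluted in complete medium using the same scheme as the emetine reference (tenfold serial dilutions, 6 concentrations). Emetine was the reference drug. IC50 obtained by non-linear dose-response curve fitting.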

Plasmodium falciparum [3] = assay: Antiplasmodial activity against chloroquine-resistant asexual erythrocytic stage of Plasmodium falciparum Dd2 assessed as […] lactate dehydrogenase assay; assay type: functional, organism-based; procedure, shortened: as §1
[4] = Selectivity index, ratio of IC50 for CHO cells to IC50 for chloroquine-sensitive asexual erythrocytic stage of Plasmodium falciparum NF54; assay type: toxicity, cell-based; conditions: hamster; read-out: Ratio IC50
Procedure, shortened: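 Selectivity index calculated as IC50 in CHO cells (MTT) divided by IC50 against NF54 (pLDH).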

[5] = Antifungal activity against Rhodotorula bogoriensis MUCL 11796 at 600 ug/dish after 4 days by disk diffusion method; assay type: functional; conditions: 600 ug/dis
Procedure, shortened: (§2)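 Disk diffusion: strains subcultured on Sabouraud dextrose agar; inoculum of colonies (yeast) or mycelium plus spores (A. flavus) in sterile saline adjusted to 0.5 McFarland, swabbed onto Mueller-Hinton + GMB agar ([…], 0.5 μg/mL methylene blue). DMSO-dissolved compound applied to 6 mm paper disks and freeze-dried; 600 μg/dish in triplicate. Incubated at 37 °C for 1 day (C. albicans, A. flavus) or 20 °C for 4 days (R. bogoriensis). Nystatin disks as positive control, DMSO disks as negative control.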

Aspergillus flavus [6] = assay: Antifungal activity against Aspergillus flavus IHEM 5785 by microdilution method; assay type: functional
Procedure, shortened: (§3)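 Broth microdilution: log2 dilution series made from stocks in 10% DMSO, diluted 1:5 in RPMI 1640 with glutamine and without bicarbonate. Equal volume of working inoculum added: 1 × 10^3 CFU/mL at 37 °C (C. albicans, A. flavus) or 1 × 10^5 CFU/mL at 20 °C (R. bogoriensis). Absorbance read at 530 nm. MIC taken as the concentration giving 50% growth inhibition versus 1% DMSO medium control. Amphotericin B as positive control.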

Candida albicans [7] = assay: Antifungal activity against Candida albicans IHEM 374 at 600 ug/dish after 1 day by disk diffusion method; assay type: functional, organism-based; conditions: 600 ug/dis; procedure, shortened: as §2
[8] = Antifungal activity against Rhodotorula bogoriensis MUCL 11796 by microdilution method; assay type: functional; procedure, shortened: as §3
Aspergillus flavus [9] = assay: Antifungal activity against Aspergillus flavus IHEM 5785 at 600 ug/dish after 1 day by disk diffusion method; assay type: functional, organism-based; conditions: 600 ug/dis; procedure, shortened: as §2
Candida albicans [10] = assay: Antifungal activity against Candida albicans IHEM 374 by microdilution method; assay type: functional; procedure, shortened: as §3

## c1cnc2ccc(N3CCCC3)cc2c1
Plasmodium falciparum [1]
  IC50: > 50 µM

## CC(O)CCCNc1cccc2ncccc12 (stereo not drawn)
Plasmodium falciparum [1]
  IC50: 32.6 µM

## OCCCCNc1cccc2ncccc12
Plasmodium falciparum [2]
  Ratio IC50: 2.5
CHO
  IC50: > 100 µM
Plasmodium falciparum [1]
  IC50: 19.9 µM
Plasmodium falciparum [3]
  IC50: 49 µM
[4]
  selectivity ratio: 23

## CC(C)(O)CCCNc1cccc2cccnc12
[5]
  Activity: Active
Aspergillus flavus [6]
  MIC: 60 µM (≈ 14.7 µg/mL)
Candida albicans [7]
  Activity: Active
Plasmodium falciparum [1]
  IC50: > 40 µM
[8]
  MIC: 30 µM (≈ 7.33 µg/mL)
Aspergillus flavus [9]
  Activity: Active
Candida albicans [10]
  MIC: 1000 µM (≈ 244 µg/mL)

## C[C@@H]1[C@H](O)[C@@H](C)/C=C/C=C/C=C/C=C/C=C/C=C/C=C/[C@H](O[C@@H]2O[C@H](C)[C@@H](O)[C@H](N)[C@@H]2O)C[C@@H]2O[C@](O)(C[C@@H](O)C[C@@H](O)[C@H](O)CC[C@@H](O)C[C@@H](O)CC(=O)O[C@H]1C)C[C@H](O)[C@H]2C(=O)O [AMPHOTERICIN B]
Aspergillus flavus [6]
  MIC: 30 µM (≈ 27.7 µg/mL)
[8]
  MIC: < 0.2 µM
Candida albicans [10]
  MIC: < 0.2 µM

## O=C1CCCN1c1cccc2ncccc12
Plasmodium falciparum [1]
  IC50: > 45 µM

## C[C@H]1[C@H](OC(=O)CCC(=O)O)O[C@@H]2O[C@@]3(C)CC[C@H]4[C@H](C)CC[C@@H]1[C@@]24OO3 [ARTESUNATE]
Plasmodium falciparum [2]
  Ratio IC50: 2.2
Plasmodium falciparum [3]
  IC50: 0.011 µM

## C1=CCN(c2ccc3ncccc3c2)C1
Plasmodium falciparum [1]
  IC50: > 50 µM

## Cc1nc2ccccc2cc1N1CCCC1C (stereo not drawn)
Plasmodium falciparum [2]
  Ratio IC50: 2.9
CHO
  IC50: 294 µM
Plasmodium falciparum [1]
  IC50: 13.3 µM
Plasmodium falciparum [3]
  IC50: 38 µM
[4]
  selectivity ratio: 22

## Cc1nc2ccccc2cc1NCCCC(C)O (stereo not drawn)
Plasmodium falciparum [1]
  IC50: > 40 µM

## O=C1CCCN1c1cccc2cccnc12
Plasmodium falciparum [1]
  IC50: > 45 µM

## Cc1nc2ccccc2cc1NCCCC(C)(C)O
Plasmodium falciparum [1]
  IC50: > 35 µM

## OCCCCNc1ccc2ncccc2c1
[5]
  Activity: Active
Aspergillus flavus [6]
  MIC: 10 µM (≈ 2.16 µg/mL)
Candida albicans [7]
  Activity: Active
Plasmodium falciparum [1]
  IC50: > 45 µM
[8]
  MIC: 1200 µM (≈ 260 µg/mL)
Aspergillus flavus [9]
  Activity: Active
Candida albicans [10]
  MIC: 1200 µM (≈ 260 µg/mL)

## OCCCCNc1cnc2ccccc2c1
Plasmodium falciparum [1]
  IC50: > 45 µM

## CC1CCCN1c1ccc2ncccc2c1 (stereo not drawn)
Plasmodium falciparum [1]
  IC50: 41.9 µM

## C1=CCN(c2cccc3ncccc23)C1
Plasmodium falciparum [1]
  IC50: > 50 µM

## CC(O)CCCNc1ccc2ncccc2c1 (stereo not drawn)
[5]
  Activity: Active
Aspergillus flavus [6]
  MIC: 300 µM (≈ 69.1 µg/mL)
Candida albicans [7]
  Activity: Active
Plasmodium falciparum [1]
  IC50: > 40 µM
[8]
  MIC: 1100 µM (≈ 253 µg/mL)
Aspergillus flavus [9]
  Activity: Active
Candida albicans [10]
  MIC: 1100 µM (≈ 253 µg/mL)

## O=C1CCCN1c1cnc2ccccc2c1
Plasmodium falciparum [1]
  IC50: > 45 µM

## CC[C@H]1CN2CCc3cc(OC)c(OC)cc3[C@@H]2C[C@@H]1C[C@H]1NCCc2cc(OC)c(OC)cc21 [EMETINE]
CHO
  IC50: 0.125 µM

## CC1CCCN1c1cnc2ccccc2c1 (stereo not drawn)
Plasmodium falciparum [1]
  IC50: 31.1 µM

## c1cc(N2CCCC2)c2cccnc2c1
Plasmodium falciparum [1]
  IC50: > 50 µM

## OCCCCNc1cccc2cccnc12
[5]
  Activity: Active
Aspergillus flavus [6]
  MIC: 100 µM (≈ 21.6 µg/mL)
Candida albicans [7]
  Activity: Active
Plasmodium falciparum [1]
  IC50: > 45 µM
[8]
  MIC: 40 µM (≈ 8.65 µg/mL)
Aspergillus flavus [9]
  Activity: Active
Candida albicans [10]
  MIC: 1200 µM (≈ 260 µg/mL)

## CC(C)(O)CCCNc1cccc2ncccc12
[5]
  Activity: Active
Aspergillus flavus [6]
  MIC: 300 µM (≈ 73.3 µg/mL)
Candida albicans [7]
  Activity: Active
Plasmodium falciparum [1]
  IC50: 28.2 µM
[8]
  MIC: 20 µM (≈ 4.89 µg/mL)
Aspergillus flavus [9]
  Activity: Active
Candida albicans [10]
  MIC: 2000 µM (≈ 489 µg/mL)

## Brc1c(Br)c(Br)n(-c2ccc3ncccc3c2Br)c1Br
Plasmodium falciparum [1]
  IC50: > 15 µM

## CC1CCCN1c1cccc2ncccc12 (stereo not drawn)
Plasmodium falciparum [1]
  IC50: > 45 µM

## CC(O)CCCNc1cnc2ccccc2c1 (stereo not drawn)
[5]
  Activity: Active
Aspergillus flavus [6]
  MIC: 100 µM (≈ 23 µg/mL)
Candida albicans [7]
  Activity: Active
Plasmodium falciparum [1]
  IC50: > 40 µM
[8]
  MIC: 300 µM (≈ 69.1 µg/mL)
Aspergillus flavus [9]
  Activity: Active
Candida albicans [10]
  MIC: 1100 µM (≈ 253 µg/mL)

## C1=CCN(c2cccc3cccnc23)C1
Plasmodium falciparum [1]
  IC50: > 50 µM

## C1=CCN(c2cnc3ccccc3c2)C1
Plasmodium falciparum [1]
  IC50: > 50 µM

## O=C1CCCN1c1ccc2ncccc2c1
Plasmodium falciparum [1]
  IC50: > 45 µM

## CC(C)(O)CCCNc1ccc2ncccc2c1
Plasmodium falciparum [1]
  IC50: > 40 µM

## c1ccc2ncc(N3CCCC3)cc2c1
Plasmodium falciparum [1]
  IC50: > 50 µM
